# Test results taken from ChEMBL document CHEMBL1144182, “Antimicrobial and cytotoxic arylazoenamines. Part III: antiviral activity of selected classes of arylazoenamines” (Bioorg Med Chem, 2008).
# Activity calls are given as the source filed them. How the calls were made is not given here.
# Tests used:
# [1] = Cytotoxicity against mock-infected human MT4 cells assessed as reduction in cell viability after 96 hrs by MTT assay; assay type: cell-based
# Summary of the method: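 Exponentially growing MT-4 cells seeded at 1 × 10^5 cells/mL in RPMI-1640 with 10% FCS, penicillin and streptomycin, with or without serial compound dilutions. Incubated at 37 °C, 5% CO2; viability read by MTT after 96 h. CC50 is the concentration reducing mock-infected cell viability by 50%.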
# [2] = Cytotoxicity against mock-infected MDBK cells assessed as reduction in cell viability after 96 hrs by MTT assay; assay type: cell-based, Bos taurus; conditions: cattle
# Summary of the method: (§1)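 Cytotoxicity run in parallel with the antiviral assays. MDBK seeded at 6 × 10^5 and BHK at 1 × 10^6 cells/mL in maintenance medium with or without serial compound dilutions. Incubated 48–96 h at 37 °C, 5% CO2, then viability read by MTT. CC50 is the concentration reducing mock-infected cell viability by 50%.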
# [3] = system: Bovine viral diarrhea virus 1; test: Antiviral activity against BVDV infected in MDBK cells assessed as protection against virus-induced cytopathogenicity after 4 days by MTT assay; assay type: functional, organism-based; conditions: Bovine viral diarrhea virus isolates and strains, 96 h
# Summary of the method: (§2)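 MDBK (BVDV) or BHK-21 (YFV) cells were seeded at 3 × 10^4 or 5 × 10^4 cells/well respectively and grown overnight to confluent monolayers at 37 °C in 5% CO2. Monolayers were infected at m.o.i. 0.01 in serum-free medium. After 1 h, MEM Earle's with 1% FCS was added, with or without serial compound dilutions. After 3–4 days at 37 °C, viability was read by MTT. EC50 was taken as 50% protection from virus-induced cytopathogenicity.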
# [4] = Cytotoxicity against mock-infected BHK cells assessed as reduction in cell viability after 96 hrs by MTT assay; assay type: cell-based, Mesocricetus auratus; conditions: hamster; summary of the method: as §1
# [5] = system: Yellow fever virus; test: Antiviral activity against YFV infected in BHK21 cells assessed as protection against virus-induced cytopathogenicity after 4 days by MTT assay; assay type: functional, organism-based; conditions: BHK-21, 96 h; summary of the method: as §2
# [6] = Cytotoxicity against mock-infected african green monkey Vero76 cells assessed as reduction in cell viability after 96 hrs by MTT assay; assay type: cell-based, Vero; conditions: chlorocebus sabaeus
# [7] = system: Coxsackievirus B2; test: Antiviral activity against CVB2 infected in Vero76 cells assessed as reduction in virus plaque formation after 4 days by MTT assay; assay type: functional, organism-based; conditions: Enterovirus B, Vero 76, 96 h
# [8] = system: Respiratory syncytial virus; test: Antiviral activity against RSV infected in Vero76 cells assessed as reduction in virus plaque formation after 4 days by MTT assay; assay type: functional, organism-based; conditions: human respiratory syncytial virus, Vero 76, 96 h
# [9] = system: Poliovirus 1; test: Antiviral activity against Sb1 virus infected in Vero76 cells assessed as reduction in virus plaque formation after 4 days by MTT assay; assay type: functional, organism-based; conditions: Enterovirus C, Sabin, Vero 76, 96 h
# [10] = system: Human immunodeficiency virus 1; test: Antiviral activity against HIV1 infected in MT4 cells assessed as virus-induced cytopathogenicity after 4 days; assay type: functional, organism-based
# [11] = system: Vaccinia virus; test: Antiviral activity against VV infected in Vero76 cells assessed as reduction in virus plaque formation after 4 days by MTT assay; assay type: functional, organism-based; conditions: Orthopoxvirus vaccinia; Vero 76
# [12] = system: Vesicular stomatitis virus; test: Antiviral activity against VSV infected in Vero76 cells assessed as reduction in virus plaque formation after 4 days by MTT assay; assay type: functional, organism-based; conditions: Vero 76
Structure (SMILES),CC50 at 96 h [1] [µM],CC50 at 96 h [2] [µM],EC50 [3] [µM],CC50 at 96 h [4] [µM],EC50 [5] [µM],CC50 at 96 h [6] [µM],EC50 [7] [µM],EC50 [8] [µM],EC50 [9] [µM],Activity [10],Activity [11],Activity [12]
Clc1ccccc1N1CCN(/C=C/N=N/c2ccccc2)CC1,16,13,> 13,69,> 69,14,5,5,> 14,inactive,inactive,inactive
CN1C=C(/N=N/c2c(F)c(F)c(F)c(F)c2F)CCC1,> 100,> 100,> 100,> 100,> 100,> 100,> 100,> 100,> 100,inactive,inactive,inactive
C(=C\N1CCN(c2ccccc2)CC1)/N=N/c1ccccc1,15,5,> 5,60,42,50,5,11,> 50,inactive,inactive,inactive
Clc1ccc(/N=N\C2=C3CCCN3CCC2)cc1Cl,26,67,> 67,61,> 61,> 100,30,> 100,45,inactive,inactive,inactive
Fc1ccccc1N1CCN(/C=C/N=N/c2ccccc2)CC1,32,10,> 10,62,> 62,34,6,6,> 34,inactive,inactive,inactive
CN1CCC/C1=C\N=N\c1cccc([N+](=O)[O-])c1,25,> 100,5.5,> 100,> 100,> 100,> 100,> 100,> 100,inactive,inactive,inactive
Clc1ccc(/N=N\C2=C3CCCCN3CCC2)cc1,42,60,> 60,69,> 69,80,19,25,> 80,inactive,inactive,inactive
Clc1ccccc1/N=N\C1=C2CCCCN2CCC1,78,> 100,> 100,93,> 93,> 100,32,60,> 100,inactive,inactive,inactive
Brc1cccc(/N=N\C2=C3CCCCN3CCC2)c1,9,10,> 10,49,> 49,> 100,18,> 100,> 100,inactive,inactive,inactive
COc1ccc(/N=N/C=C2\CCCN2C)cc1,> 100,67,18,77,> 77,100,5,> 100,> 100,inactive,inactive,inactive
C(=C\N1CCSCC1)/N=N/c1ccccc1,19,14,> 14,> 100,> 100,30,6,> 30,> 30,inactive,inactive,inactive
CN1C=C(/N=N/c2ccc(Cl)c(Cl)c2)CCC1,43,73,7,38,> 38,> 100,14,> 100,> 100,inactive,inactive,inactive
O=[N+]([O-])c1ccc(N2CCN(/C=C/N=N/c3ccccc3)CC2)cc1,41,20,> 20,48,12,45,14,13,> 45,inactive,inactive,inactive
c1ccc2c(/N=N\C3=C4CCCCN4CCC3)cccc2c1,12,> 100,6,20,> 20,90,> 90,> 90,> 90,inactive,inactive,inactive
O=[N+]([O-])c1cccc(/N=N\C2=C3CCCN3CCC2)c1,> 100,68,> 68,95,> 95,> 100,54,> 100,60,inactive,inactive,inactive
c1ccc2c(N=NC3=C4CCCN4CCC3)nncc2c1,52,> 100,> 100,> 100,> 100,> 100,> 100,7,> 100,inactive,inactive,inactive
CN1CCC/C1=C\N=N\c1ccc(Br)cc1,23,> 100,11,> 100,> 100,> 100,36,20,> 100,inactive,inactive,inactive
Fc1ccc(/N=N\C2=C3CCCCN3CCC2)cc1C(F)(F)F,3,> 100,> 100,60,> 60,> 100,45,> 100,> 100,inactive,inactive,inactive
CN1C=C(/N=N/c2ccc(Cl)c(C(F)(F)F)c2)CCC1,62,28,–,44,> 44,90,34,> 90,> 90,inactive,inactive,inactive
O=c1cnn([C@@H]2O[C@H](CO)[C@@H](O)[C@H]2O)c(=O)[nH]1 [6-AZAURIDINE],2,> 100,> 100,> 100,26,20,> 20,1.2,> 20,–,–,–
C[C@@]1(O)[C@H](O)[C@@H](CO)O[C@H]1n1cnc2c(=O)[nH]c(N)nc21 [2'-B-METHYL-GUANOSINE],> 100,> 100,1.7,90,1,> 100,20,> 100,> 100,–,–,–
CN1C=C(/N=N/c2cccc(Br)c2)CCC1,> 100,> 100,19,> 100,–,> 100,27,18,> 100,inactive,inactive,inactive
